Laboratory results reported in ChEMBL document CHEMBL3046104, “Antifeedant diterpenoids against Tribolium castaneum from the stems and twigs of Ceriops tagal (Rhizophoraceae)” (Molecules, 2011).

Columns and labels:
Tribolium castaneum [1] = experiment: Antifeedant activity against Tribolium castaneum (red flour beetle) assessed as reduction of food consumption after 3 days by flour disk bioassay relative to control; type: functional, organism-based
Summary of the method: (§1)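 Adult T. castaneum from a lab colony kept in the dark at 28–30 °C, 70%–80% RH, starved 24 h. Treated flour disks (36–39 mg) air-dried overnight, then equilibrated 48 h at 28–30 °C. Twenty unsexed, group-weighed adults per vial for 3 days; uneaten disk weighed against controls. Insect-free treated vials corrected for solvent evaporation. Six replicates; 10–1000 ppm; EC50 by linear regression.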

Tribolium castaneum [2] = experiment: Antifeedant activity against Tribolium castaneum (red flour beetle) assessed as reduction of food consumption at 1000 ppm after 3 days by flour disk bioassay relative to control; type: functional; summary of the method: as §1
Tribolium castaneum [3] = experiment: Antifeedant activity against Tribolium castaneum (red flour beetle) assessed as reduction of food consumption at 300 ppm after 3 days by flour disk bioassay relative to control; type: functional; summary of the method: as §1
Tribolium castaneum [4] = experiment: Antifeedant activity against Tribolium castaneum (red flour beetle) assessed as reduction of food consumption at 100 ppm after 3 days by flour disk bioassay relative to control; type: functional; summary of the method: as §1
Tribolium castaneum [5] = experiment: Antifeedant activity against Tribolium castaneum (red flour beetle) assessed as reduction of food consumption at 30 ppm after 3 days by flour disk bioassay relative to control; type: functional; summary of the method: as §1
Tribolium castaneum [6] = experiment: Antifeedant activity against Tribolium castaneum (red flour beetle) assessed as reduction of food consumption at 10 ppm after 3 days by flour disk bioassay relative to control; type: functional; summary of the method: as §1

Row | Compound | EC50 (Tribolium castaneum [1]) | level, % of control (Tribolium castaneum [2]) | level, % of control (Tribolium castaneum [3]) | level, % of control (Tribolium castaneum [4]) | level, % of control (Tribolium castaneum [5]) | level, % of control (Tribolium castaneum [6])
1 | C=C[C@@]1(C)CC[C@@]2(C)[C@@H](CC[C@@]3(C)[C@@H]2C=C(O)C(=O)[C@@]32CO2)C1 [TAGALSIN A] | 375.3 ppm | 40.05% | 53.15% | 73.43% | 88.28% | 97.56%
2 | C=C[C@@]1(C)CC[C@@]2(C)[C@@H](CC[C@@]3(C)[C@@H]2C=C(O)C(=O)[C@]32CO2)C1 [TAGALSIN B] | 277.6 ppm | 38.85% | 47.65% | 65.32% | 84.17% | 95.23%
3 | C=C[C@@]1(C)CC[C@@]2(C)[C@@H](CC[C@](C)(C(C)=O)[C@@H]2CC(=O)O)C1 [TAGALSIN H] | 285.4 ppm | 35.41% | 49.12% | 63.26% | 73.72% | 92.86%
4 | CC(=O)O[C@@H]1C[C@H](O)[C@@]23CO[C@@H](O)[C@]1(C)[C@@H]2C[C@@H](O)[C@]1(C)[C@@H]3C(=O)[C@H](OC(C)=O)[C@@]2(C)[C@H](c3ccoc3)C[C@H]3O[C@]321 [TOOSENDANIN] | 66 ppm |  |  |  |  | 
